Values belong to the molecule of their own block, whether it stands above or below them.
How the values were obtained:
Type in all cases: functional
Mus musculus [1] = assay: Antimalarial activity against Plasmodium berghei strain in mice (Mus musculus) by parentral route and change in mean survival time in days was determined at 160 mg/kg subcutaneous dose
How it was run: (§1)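 Normal drug-sensitive P. berghei strain in mice. Test agents dissolved or suspended in peanut oil and given as a single sc dose 72 h postinfection, five mice per dose group. ΔMST = mean survival time of treated mice minus that of controls (days). 60-day survivors are excluded from the treated mean and scored as cured. Minimum active response is a 100% increase in MSTT.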

Mus musculus [2] = assay: Antimalarial activity against Plasmodium berghei strain in mice (Mus musculus) by parentral route and change in mean survival time in days was determined at 320 mg/kg subcutaneous dose; how it was run: as §1
Mus musculus [3] = assay: Antimalarial activity against Plasmodium berghei strain in mice (Mus musculus) by parentral route and change in mean survival time in days was determined at 40 mg/kg subcutaneous dose; how it was run: as §1
Mus musculus [4] = assay: Antimalarial activity against Plasmodium berghei strain in mice (Mus musculus) by parentral route and change in mean survival time in days was determined at 80 mg/kg subcutaneous dose; how it was run: as §1
L1210 [5] = assay: Anti tumor activity against L1210 leukemia in tissue culture and the molar concentration required to reduce the number of L1210 cells; conditions: Mus musculus, L1210, read-out: ID50
How it was run: (§2)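 L1210 leukemia cells in tissue culture were incubated with the test drug for 2 days and the cell number was then assessed. ID50 is the molar drug concentration that reduces the number of L1210 cells by 50%.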

L1210 [6] = assay: Anti tumor activity against L1210 leukemia in tissue culture and the molar concentration required to reduce the number of L1210 cells by 50% was determined.; conditions: Mus musculus, L1210, read-out: ID50; how it was run: as §2
Mus musculus [7] = assay: Antimalarial activity against Plasmodium berghei strain in mice (Mus musculus) by parentral route and change in mean survival time in days was determined at 640 mg/kg subcutaneous dose; how it was run: as §1

SMILES: CONc1nc(N)nc2ccc(S(=O)(=O)c3ccc4ccccc4c3)cc12
Delta MST (Mus musculus [1]): 9.1 days
Delta MST (Mus musculus [2]): 12.7 days
Delta MST (Mus musculus [3]): 3.9 days
Delta MST (Mus musculus [4]): 5.7 days

IC50 (L1210 [5]): 0.11 µM
SMILES: Nc1nc(N)c2cc(S(=O)(=O)c3ccc4ccccc4c3)ccc2n1

SMILES: Nc1nc(NO)c2cc(Sc3cccc(C(F)(F)F)c3)ccc2n1
Delta MST (Mus musculus [1]): 8.1 days
Delta MST (Mus musculus [2]): 10.3 days
Delta MST (Mus musculus [3]): 3.5 days
Delta MST (Mus musculus [4]): 5.1 days

SMILES: ONc1nc(NO)c2cc(Sc3cccc(C(F)(F)F)c3)ccc2n1
Delta MST (Mus musculus [1]): 9.7 days
Delta MST (Mus musculus [2]): 10.7 days
Delta MST (Mus musculus [3]): 1.7 days
Delta MST (Mus musculus [4]): 3.1 days

SMILES: CONc1nc(N)nc2ccc(Sc3cccc(C(F)(F)F)c3)cc12
Delta MST (Mus musculus [1]): 9.7 days
Delta MST (Mus musculus [3]): 5.7 days
Delta MST (Mus musculus [4]): 6.9 days
IC50 (L1210 [6]): 24 µM

SMILES: O=S(=O)(c1ccc2ccccc2c1)c1ccc2nc(NO)nc(NO)c2c1
Delta MST (Mus musculus [1]): 5.9 days
Delta MST (Mus musculus [2]): 8.1 days
Delta MST (Mus musculus [7]): 10.7 days
Delta MST (Mus musculus [3]): 1.1 days
Delta MST (Mus musculus [4]): 3.3 days

SMILES: Nc1nc(NO)c2cc(S(=O)(=O)c3ccc4ccccc4c3)ccc2n1
Delta MST (Mus musculus [1]): 11.1 days
Delta MST (Mus musculus [2]): 14.1 days
Delta MST (Mus musculus [7]): 15.3 days
Delta MST (Mus musculus [3]): 6.1 days
Delta MST (Mus musculus [4]): 8.9 days

SMILES: CN(N)c1nc(N)nc2ccc(S(=O)(=O)c3ccc4ccccc4c3)cc12
Delta MST (Mus musculus [1]): 4.3 days
Delta MST (Mus musculus [2]): 7.1 days
Delta MST (Mus musculus [7]): 10.7 days
Delta MST (Mus musculus [3]): 0.5 days
Delta MST (Mus musculus [4]): 2.3 days

SMILES: NNc1nc(N)nc2ccc(S(=O)(=O)c3ccc4ccccc4c3)cc12
Delta MST (Mus musculus [1]): 2.3 days
Delta MST (Mus musculus [2]): 3.5 days
Delta MST (Mus musculus [7]): 4.5 days
Delta MST (Mus musculus [3]): 0.5 days
Delta MST (Mus musculus [4]): 1.3 days

SMILES: NNc1nc(N)nc2ccc(Sc3cccc(C(F)(F)F)c3)cc12
Delta MST (Mus musculus [1]): 6.9 days
Delta MST (Mus musculus [2]): 11.9 days
Delta MST (Mus musculus [7]): 15.7 days
Delta MST (Mus musculus [3]): 0.5 days
Delta MST (Mus musculus [4]): 3.1 days

SMILES: CN(N)c1nc(N)nc2ccc(Sc3cccc(C(F)(F)F)c3)cc12
Delta MST (Mus musculus [1]): 12.3 days
Delta MST (Mus musculus [3]): 5.7 days
Delta MST (Mus musculus [4]): 8.9 days
